From ChEMBL document CHEMBL3102732, “Potential antiviral lignans from the roots of Saururus chinensis with activity against Epstein-Barr virus lytic replication” (J Nat Prod, 2014)

Key:
[1] = Selectivity index, ratio of CC50 for human P3HR1 cells to EC50 for EBV infected in human P3HR1 cells; design: species or system P3HR-1
In short: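 CC50: P3HR-1 cells treated or untreated with compounds, viability counted by Trypan blue exclusion under light microscope 2 days post-treatment, relative to nondrug-treated controls, CC50 from dose-response curves. EC50: TPA (20 ng/mL)/sodium butyrate (0.3 mM)-induced P3HR-1 cells, compounds added 3 h later, EBV EBNA1 DNA quantified by real-time PCR at 48 h. Ratio CC50/EC50.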

[2] = Cytotoxicity against human P3HR1 cells assessed as cell viability after 2 days by trypan blue staining-based light microscopy; design: species or system P3HR-1
[3] = system: Human gammaherpesvirus 4; test: Antiviral activity against EBV infected in human P3HR1 cells assessed as inhibition of lytic viral DNA replication after 48 hrs by RT-PCR analysis; type: functional, organism-based; details: human gammaherpesvirus 4, P3HR-1, 48 h
In short: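 P3HR-1 Burkitt lymphoma cells latently carrying EBV, grown in RPMI 1640 with 10% FBS, induced to lytic replication with TPA 20 ng/mL plus sodium butyrate 0.3 mM. Compounds added 3 h later across a concentration range. At 48 h post-induction, total cellular DNA purified, EBV genome copies quantified by SYBR green real-time PCR for EBNA1. Noninduced background subtracted, normalised to untreated induced cells, EC50 from dose-response curve.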

SMILES | Ratio CC50/EC50 [1] | CC50 at 48 h [2] [µM] | EC50 [3] [µM]
COc1cc([C@@H](O)[C@@H](C)Oc2ccc([C@H]3O[C@H](c4ccc(O[C@H](C)[C@H](O)c5ccc(OC)c(OC)c5)c(OC)c4)[C@H](C)[C@H]3C)cc2OC)ccc1O | 9.2 | 69.5 | 7.55
COc1cc([C@H]2O[C@@H](c3cc(OC)c(OC)c(OC)c3)[C@H](C)[C@@H]2C)cc(OC)c1O | 2.2 | 65.8 | 29.5
C=CCc1cc(OC)c(O[C@H](C)[C@H](O)c2cc(OC)c3c(c2)OCO3)c(OC)c1 | 4 | 50.6 | 12.8
COc1ccc([C@@H](O)[C@@H](C)Oc2ccc([C@H]3O[C@@]4(c5ccc(O[C@H](C)[C@H](O)c6ccc(OC)c(OC)c6)c(OC)c5)O[C@@]4(C)[C@H]3C)cc2OC)cc1OC (relative stereo) | 4.4 | 64.8 | 14.5
COc1cc([C@H]2O[C@@H](c3cc(OC)c(OC)c(OC)c3)[C@H](C)[C@H]2C)cc(OC)c1OC [EPIGRANDISIN] | >8 | > 200 | 25
COc1ccc([C@@H](O)[C@@H](C)Oc2ccc([C@H]3O[C@H](c4ccc(O[C@H](C)[C@H](O)c5ccc6c(c5)OCO6)c(OC)c4)[C@H](C)[C@H]3C)cc2OC)cc1OC [MANASSANTIN B] | >116.4 | > 200 | 1.72
COc1cc([C@H]2O[C@@H](c3cc(OC)c(OC)c(OC)c3)[C@H](C)[C@@H]2C)cc(O)c1OC | 1.9 | 32 | 16.7
C/C=C/c1cc(OC)c(O[C@@H](C)[C@@H](O)c2cc(OC)c(OC)c(OC)c2)c(OC)c1 | 3.2 | 77.3 | 24
COc1cc([C@H]2O[C@@H](c3ccc(OC)c(OC)c3)[C@@H](C)[C@H]2C)ccc1O | 2.3 | 62.3 | 26.9
C=CCc1cc(OC)c(O[C@H](COC(C)=O)[C@H](O)c2cc(OC)c(OC)c(OC)c2)c(OC)c1 | 3.7 | 194 | 53.3
COc1cc([C@@H](O)[C@@H](C)Oc2ccc([C@@H]3O[C@H](c4ccc(O)c(OC)c4)[C@H](C)[C@H]3C)cc2OC)ccc1O | 3.3 | 23.2 | 6.95
C/C=C/c1cc(OC)c(O[C@H](C)[C@H](OC(C)=O)c2cc(OC)c(OC)c(OC)c2)c(OC)c1 | 3 | 76.8 | 25.4
COc1ccc([C@H]2O[C@@H](c3ccc(OC)c(OC)c3)[C@@H](C)[C@H]2C)cc1OC | 1.2 | 59.8 | 49.9
COc1ccc([C@@H](O)[C@@H](C)Oc2ccc([C@H]3O[C@H](c4ccc(O[C@H](C)[C@H](O)c5ccc6c(c5)OCO6)c(OC)c4)[C@H](C)[C@H]3C)cc2OC)cc1O | – | 26.5 | 2.69
COc1cc([C@@H](O)[C@@H](C)Oc2ccc([C@H]3O[C@H](c4ccc(O[C@H](C)[C@H](O)c5ccc6c(c5)OCO6)c(OC)c4)[C@H](C)[C@H]3C)cc2OC)ccc1O [4-O-DEMETHYLMANASSANTIN B] | 20.2 | 70.8 | 3.52
COc1ccc([C@H]2O[C@@H](c3cc(OC)c(O)c(OC)c3)[C@H](C)[C@@H]2C)cc1OC | 8.6 | 100 | 11.6
COc1ccc([C@@H](O)[C@@H](C)Oc2ccc(C(=O)[C@H](C)[C@H](C)C(=O)c3ccc(O[C@H](C)[C@H](O)c4ccc5c(c4)OCO5)c(OC)c3)cc2OC)cc1OC | >12.4 | > 200 | 16.2
C=CCc1cc(OC)c(O[C@H](C)[C@H](OC(C)=O)c2cc(OC)c(OC)c(OC)c2)c(OC)c1 | 4 | 85 | 21.5
COc1cc([C@@H](OC(C)=O)[C@@H](C)Oc2c(OC)cc(/C=C/CO)cc2OC)cc(OC)c1OC | >4.2 | > 200 | 44.3
COc1ccc([C@H]2O[C@@H](c3cc(OC)c(OC)c(OC)c3)[C@H](C)[C@@H]2C)cc1OC | 2.5 | 172 | 67.9
COc1cc([C@H]2O[C@@H](c3cc(OC)c4c(c3)OCO4)[C@H](C)[C@@H]2C)cc(OC)c1OC | 2 | 55 | 27.3
COc1cc(C(=O)[C@@H](C)Oc2c(OC)cc(/C=C/CO)cc2OC)cc(OC)c1OC | >2.5 | > 200 | 80.1
COc1ccc([C@@H](O)[C@@H](C)Oc2ccc([C@H]3O[C@H](c4ccc(OC)c(OC)c4)[C@H](C)[C@H]3C)cc2OC)cc1OC | 65 | 110 | 1.7
COc1ccc([C@H](O)[C@@H](C)Oc2ccc([C@H]3O[C@H](c4ccc5c(c4)OCO5)[C@H](C)[C@H]3C)cc2OC)cc1OC [SAUCERNEOL D] | 41.1 | 45 | 1.09
C=CCc1cc(OC)c(O[C@H](C)C(=O)c2cc(OC)c(OC)c(OC)c2)c(OC)c1 | >9.1 | > 200 | 21.9
C/C=C/c1cc(OC)c(O[C@H](C)[C@H](O)c2cc(OC)c3c(c2)OCO3)c(OC)c1 | 4.2 | 90.3 | 21.7
C/C=C/c1ccc(O[C@H](C)[C@H](O)c2ccc(O)c(OC)c2)c(OC)c1 | 2.6 | 61.3 | 23.8
